High-throughput results as filed in PubChem.
An excerpt weighted towards active compounds, which were near 4.4% of everything screened.
Calb FLC = C. albicans growth modulation with fluconazole; 300,000 tested, 0.57% active; growth inhibition, % (no concentration beside the values); C. albicans CaCi-2 (fluconazole-resistant clinical isolate) + fluconazole, Alamar Blue growth, 48 h; AID 1979;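 active = growth inhibition above about 58% in most replicates, limit read from the data, passing the limit was not always enough; inconclusive = exactly half the replicates above a set limit; inactive = most replicates below a set limit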;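 note: all wells also contain fluconazole at 8 µg/ml as a sub-toxic cotreatment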
HSF1 activator = increases HSF-1 driven luciferase reporter signal; NIH3T3-HGL HSF-1 luciferase reporter, MG132, 8 h; 100% = twice DMSO control signal; activation, % at 9 µM; 300,000 tested, 1.7% active;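 active = mean replicate activation of at least 50% with a set share of replicates each reaching 50%; inconclusive = only one of those two conditions met; inactive = mean below 50% and too few replicates reaching it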
HIF activator = HIF pathway transcriptional activation; U2OS HRE-luciferase reporter, luminescence; normalized: DMSO 0%, desferrioxamine 100%; activation, % at 7.5 µM (by protocol); 300,000 tested, 0.32% active; AID 1910;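 active = mean activation of at least 10% of the iron chelator positive control signal, with at least half of replicates also reaching 10%; inconclusive = mean and replicate majority disagree about reaching 10%; inactive = mean and most replicates under 10%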
HSF1 inhib = HSF1 inhibition | activity change, negative = inhibition, % at 7.5 µM (by protocol) | NIH3T3-HGL HSE-luciferase, MG132-induced, luminescence 8 h; active compounds read low | AID 2098 | 300,000 tested, 0.77% active;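 active = more than half of replicate wells show activity change below -50%, luminescence cut by over half; inconclusive = some wells, but at most half, below -50%; inactive = no replicate well below -50%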;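 note: luciferase reports HSF-1 transcriptional activity via heat shock element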
T cruzi inh = blocks replication of Trypanosoma cruzi | T. cruzi beta-gal in NIH3T3, luminescence, 90 h | inhibition, % (no concentration beside the values) | 300,000 tested, 1.4% active | AID 1885;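 active = mean inhibition across valid replicates above about 55%, limit read from the data; inconclusive = mean below that limit but half or more replicates reach it; inactive = mean below it, under half of replicates reach it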;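 note: signal also drops with host cell toxicity which is not excluded here; higher percent means less beta-gal luminescence so fewer parasites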
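Assay system: NIH/3T3 host cells with β-galactosidase reporter T. cruzi; input: 5,000 host fibroblasts per well; compound: single 50 nL compound addition per well in DMSO; timing: ≥90 h infection period, 3 h prior cell attachment; measured by: GalScreen β-gal luminescence, detergent lysis, 60 min; evaluation: percent inhibition of parasite-derived β-gal signal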
Large screens that a line does not name were inactive.

CCNC(=S)NNC(=O)c1cc(-c2cccc(OCC)c2)nc2ccccc12	none
S=c1[nH]nc(-c2ccncc2)n1/N=C/C=C/c1ccccc1	none
CCCCCC(=O)NNC(=O)c1c(O)c2ccccc2n(CC)c1=O	none
CN(C)S(=O)(=O)c1cccc(C(=O)N=C2N=C3C=CC(Cl)=CN3Cc3ccccc32)c1	HSF1 activator 59.9
C=CCn1c(O)c(C2=c3ccccc3=NC2=O)c2ccccc21	HSF1 activator 257, T cruzi inh inconclusive
S=c1[nH]nc(COc2ccccc2)n1/N=C/C(Cl)=C/c1ccccc1	HSF1 activator 151
CC1(C)Cc2c(C#N)c(SCCO)nc(N3CCOCC3)c2CO1	none
Oc1ccc(/C=N/n2c(COc3ccccc3)n[nH]c2=S)cc1O	Calb FLC 77
CCCOc1ccc(N2CC(C(=O)NC(C)C)CC2=O)cc1 (stereo unspecified)	HSF1 inhib -60
NC(N)=N/N=C/c1ccc(Cl)cc1Cl	T cruzi inh 62.0
CCCOc1ccc(-c2csc(N)n2)cc1[N+](=O)[O-]	none
Cc1ccc(OCC(=O)N2CCN(c3nnc(-c4ccccc4)c4ccccc34)CC2)cc1	T cruzi inh 70
COc1ccc(OC)c2sc(N3CCc4ccccc4C3)nc12	HSF1 activator 128
CCC1CCCCN1S(=O)(=O)c1ccc(NC(=O)c2nc(S(C)(=O)=O)ncc2Cl)cc1 (stereo unspecified)	HSF1 inhib -84 (no result: HIF activator)
Cc1nc(-c2ccc(Cl)cc2)sc1C1(C)CC(c2ccccc2)=NO1 (stereo unspecified)	none
Cc1ccc(-n2c(C)cc(=O)cc2C)cc1[N+](=O)[O-]	none
NC(=O)c1ccc(NC(=O)COC(=O)C2(c3ccccc3F)CCCC2)cc1	none
CC1CCc2nc(/C(C#N)=C/c3cccnc3)sc2C1 (stereo unspecified)	HSF1 activator 125.6
CCc1ccc2c(c1)c1nnc(NN)nc1n2CC	none
O=C(Nc1ccccc1)c1nc2ccccc2s1	HSF1 activator 59
CCn1c(N)c(C(=O)NCc2cccnc2)sc1=S	none
N#Cc1cc(O)c(-n2nnc3ccccc32)cc1C#N	none
Nc1nc2n(n1)C1(CCCCC1)C1=C(CCCC1)N2	none
CCN1CCN(c2ccc(NC(=O)c3ccc([N+](=O)[O-])o3)cc2Cl)CC1	Calb FLC inconclusive, T cruzi inh 91
Cc1ccc(C)c(N2CCN(C(=O)c3ccc(Cn4c(=O)[nH]c5ccccc5c4=O)cc3)CC2)c1	T cruzi inh 65
CSc1ccccc1OCc1cc(C(=O)N(C)Cc2ccc(C)o2)no1	HSF1 activator 57
O=C(CCN1C(=O)c2ccccc2S1(=O)=O)NCc1ccccc1	none
Cc1cc(C)c(C)c(S(=O)(=O)NCC(=O)Nc2ccc(F)cc2)c1C	none
CCOc1ccc(CNC(=O)CCCC(=O)n2ncc3cc(C)ccc32)cc1	none
CSc1nc(NCC(C)C)c2c3c(sc2n1)CN(C)CC3	none
Cc1c(Br)c(C(F)(F)F)nn1CC(=O)N(C)C1CCCCC1	none
COc1cc(/C=C/c2noc(-c3ccccc3O)n2)ccc1OC(C)=O	HSF1 activator 54
COc1cccc(NC(=O)C(=O)NCC2CCCN2S(=O)(=O)c2ccccc2)c1 (stereo unspecified)	HSF1 activator 56
Cc1cc(OC(=O)c2cccc(F)c2)c([N+](=O)[O-])c(=O)[nH]1	none
CCN(CC)C(=O)Oc1ccc(Br)cc1C(=O)Nc1ccc(F)cc1F	HSF1 activator 72
COc1ccc(-c2nnc(NC(=O)c3ccc(S(=O)(=O)N4COCC4(C)C)cc3)o2)cc1	HSF1 inhib inconclusive, T cruzi inh 62
Cc1cccc(NC(=O)C2C(C(=O)O)C3C=CC2C32CC2)c1C (stereo unspecified)	none
Cc1noc(/C=C/c2ccco2)c1S(=O)(=O)N1CCC(C(=O)N2c3ccccc3CC2C)CC1 (stereo unspecified)	T cruzi inh 58
O=C1/C(=C/c2ccc(O)cc2)CCc2ccc([N+](=O)[O-])cc21	none
Cc1ccc(C(=O)Nc2nc3c(s2)CCCC3)o1	HSF1 activator 60
CCCCCCCCCCOC(=O)Cn1c(COc2cccc(C)c2)[n+](C)c2ccccc21	T cruzi inh 57.8
COc1cc2c(cc1NC(=O)COc1ccccc1OC)oc1ccccc12	none
CCOc1ccc(NCc2ccccc2OCc2cccc(F)c2)cc1	T cruzi inh 55
Cc1ccc(NC(=O)C2CCCN(C(=O)c3ccc(Cl)cc3)C2)cc1S(=O)(=O)N1CCOCC1 (stereo unspecified)	T cruzi inh 61.8
CCCCOc1ccc(-c2cc(C(=O)NNC(=S)NCC)c3ccccc3n2)cc1	none
CCCNC(=O)c1c(CSc2ccc(Cl)cc2)noc1C(=O)NCc1ccccc1	HSF1 activator 54.4
Cc1ccc(C(=O)NC2CCC(C)CC2)o1 (stereo unspecified)	none
O=c1c2c([N+](=O)[O-])cc([N+](=O)[O-])cc2nc2ccccn12	none
Fc1cccc(NC(=S)Nc2cccc3ccccc23)c1	none
Cc1ccc2c(CN(C)Cc3ccccc3)cc(=O)oc2c1C	HSF1 activator 74
COc1ccc(Cl)cc1NC(=O)CCNS(=O)(=O)c1cccc2nonc12	none
CC(=O)C1=C(O)C(=O)N(c2ccc(O)cc2)C1c1ccccc1[N+](=O)[O-] (stereo unspecified)	none
Cc1[nH]c2ccccc2c(=O)c1C(=O)/C=C/c1ccccc1	HSF1 activator 87
O=C(COc1ccccc1Br)Nc1ccc2c(c1)OCCCO2	HSF1 activator 57.2
Cc1ccc(OCc2cc(C(=O)N(C)CCc3nc4ccccc4[nH]3)no2)cc1C	HSF1 inhib -88
O=C(C1=C[C@H](c2ccc(Br)cc2)C[C@H](OCCCCO)O1)N1CCN(Cc2ccccc2)CC1	T cruzi inh 56
CSc1ccccc1NC(=S)Nc1ccc(S(N)(=O)=O)cc1	HSF1 activator 54
COc1cccc(-c2cc(N3C(=O)Nc4ccccc4N3O)n[nH]2)c1	none
CC/C(=N\NC(=O)c1cccnc1)c1ccc2c(c1)OCCO2	none
FC(F)(F)c1cccc(NC(=S)N(CCCN2CCCC2)Cc2cccn2Cc2ccc(Cl)cc2)c1	T cruzi inh 71
Cc1ccc(-c2nn(C(C)(C)C)c3ncnc(NS(=O)(=O)c4ccc([N+](=O)[O-])cc4)c23)cc1	Calb FLC inconclusive, T cruzi inh 56
CN1c2ccccc2N(C)C1(C)c1cccc2ccccc12	T cruzi inh 58
CCOc1cccc2sc(N(CCCN(C)C)C(=O)c3ccc(S(=O)(=O)N(C)c4ccccc4)cc3)nc12	T cruzi inh 56
Cc1sc(NC(=O)c2ccco2)c(C(c2ccc(F)cc2)N2CCN(C)CC2)c1C (stereo unspecified)	none
Cc1nc2ccccn2c1C(=O)NN=C1C2CC3CC(C2)CC1C3	none
C/C(Cn1cnc([N+](=O)[O-])n1)=N\NC(=O)c1ccccc1O	T cruzi inh 56
